Source: ChEMBL document CHEMBL6177921, “Enhancing the antimycobacterial efficacy of pyridine-4-carbohydrazide: linkage to additional antimicrobial agents via oxocarboxylic acids” (RSC Med Chem, 2025)
In brackets after ≈: the same amount, converted by molar mass.

Columns and labels:
Format in all cases: functional
Mycobacterium avium [1] = assay: Antimycobacterial activity against INH/RIF/rifabutin/OFX/EMB resistant Mycobacterium avium CNCTC 330/88 assessed as bacterial growth inhibition incubated for 14 days by two-fold serial dilution method; conditions: CNCTC 330/88, 336 h, time 14 day
Outline: (§1)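 M. avium CNCTC 330/88 (stock suspension dilution 10−5) grown in Šula's semisynthetic liquid medium; two-fold serial dilutions 1000 to 1 μM from DMSO stocks (final DMSO 1.0% v/v); final load 1.5 × 10^5 CFU mL−1; MIC read visually as lowest concentration giving complete growth inhibition after 14 and 21 days.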

Mycobacterium avium [2] = assay: Antimycobacterial activity against INH/RIF/rifabutin/OFX/EMB resistant Mycobacterium avium CNCTC 330/88 assessed as bacterial growth inhibition incubated for 21 days by two-fold serial dilution method; conditions: CNCTC 330/88, 504 h, time 21 day; outline: as §1
[3] = tested on: Mycobacterium tuberculosis; assay: Antimycobacterial activity against Mycobacterium tuberculosis H37Rv CNCTC 331/88 assessed as bacterial growth inhibition incubated for 21 days by two fold serial dilution method; conditions: H37Rv CNCTC 331/88, 504 h, time 21 day
Mycobacterium kansasii [4] = assay: Antimycobacterial activity against INH/RIF/rifabutin/OFX/EMB Mycobacterium kansasii CNCTC 6509/96 clinical isolate assessed as bacterial growth inhibition incubated for 7 days by two-fold serial dilution method; conditions: CNCTC 6509/96, 168 h, time 7 day
Outline: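 Šula's liquid semisynthetic medium; M. kansasii clinical isolate 6509/96 used at stock dilution 10−4, final ~1.5 × 10^5 CFU mL−1. Two-fold dilutions ran 1000–1 μM with final DMSO 1.0% (v/v). MIC was read visually as complete growth inhibition after 7, 14 and 21 days.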

Mycobacterium kansasii [5] = assay: Antimycobacterial activity against multi-drug resistant Mycobacterium kansasii CNCTC 6509/96 clinical isolate assessed as bacterial growth inhibition incubated for 14 days by two-fold serial dilution method; conditions: CNCTC 6509/96, 336 h, time 14 day
Outline: (§2)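 M. kansasii clinical isolate 6509/96 (stock dilution 10−4) in Šula's semisynthetic liquid medium; two-fold serial dilutions 1000 to 1 μM, DMSO final 1.0% v/v; final load 1.5 × 10^5 CFU mL−1; MIC read visually as complete growth inhibition at 7, 14 and 21 days.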

Mycobacterium kansasii [6] = assay: Antimycobacterial activity against multi-drug resistant Mycobacterium kansasii clinical isolate CNCTC 6509/96 assessed as bacterial growth inhibition incubated for 21 days by two-fold serial dilution method; conditions: CNCTC 6509/96, 504 h, time 21 day; outline: as §2
[7] = tested on: Mycobacterium tuberculosis; assay: Antimycobacterial activity against multidrug sensitive Mycobacterium tuberculosis H37Rv CNCTC 331/88 assessed as bacterial growth inhibition incubated for 14 days by two-fold serial dilution method; conditions: H37Rv CNCTC 331/88, 336 h, time 14 day

Nc1ccc(S(=O)(=O)Nc2ccc(-c3ccccc3)cc2)cc1
MIC (Mycobacterium avium [1]): ≥ 1000 µM
MIC (Mycobacterium avium [2]): ≥ 1000 µM
MIC [3]: 500 µM (≈ 162 µg/mL)
MIC (Mycobacterium kansasii [4]): 250 µM (≈ 81.1 µg/mL)
MIC (Mycobacterium kansasii [5]): 250 µM (≈ 81.1 µg/mL)
MIC (Mycobacterium kansasii [6]): 500 µM (≈ 162 µg/mL)
MIC [7]: 500 µM (≈ 162 µg/mL)

O=C(/C=N/NC(=O)c1ccncc1)Nc1ccc(S(=O)(=O)Nc2ncccn2)cc1
MIC (Mycobacterium avium [1]): 500 µM (≈ 213 µg/mL)
MIC (Mycobacterium avium [2]): 500 µM (≈ 213 µg/mL)
MIC [3]: 2 µM (≈ 0.851 µg/mL)
MIC (Mycobacterium kansasii [4]): 8 µM (≈ 3.4 µg/mL)
MIC (Mycobacterium kansasii [5]): 16 µM (≈ 6.81 µg/mL)
MIC (Mycobacterium kansasii [6]): 16 µM (≈ 6.81 µg/mL)
MIC [7]: 1 µM (≈ 0.425 µg/mL)

Nc1ccc(S(=O)(=O)Nc2ccc(Oc3ccccc3)cc2)cc1
MIC (Mycobacterium avium [1]): 1000 µM (≈ 340 µg/mL)
MIC (Mycobacterium avium [2]): 1000 µM (≈ 340 µg/mL)
MIC [3]: 500 µM (≈ 170 µg/mL)
MIC (Mycobacterium kansasii [4]): 250 µM (≈ 85.1 µg/mL)
MIC (Mycobacterium kansasii [5]): 500 µM (≈ 170 µg/mL)
MIC (Mycobacterium kansasii [6]): 500 µM (≈ 170 µg/mL)
MIC [7]: 500 µM (≈ 170 µg/mL)

Cc1cc(C)nc(NS(=O)(=O)c2ccc(NC(=O)/C=N/NC(=O)c3ccncc3)cc2)n1
MIC (Mycobacterium avium [1]): 1000 µM (≈ 453 µg/mL)
MIC (Mycobacterium avium [2]): ≥ 1000 µM
MIC [3]: 2 µM (≈ 0.907 µg/mL)
MIC (Mycobacterium kansasii [4]): 8 µM (≈ 3.63 µg/mL)
MIC (Mycobacterium kansasii [5]): 16 µM (≈ 7.26 µg/mL)
MIC (Mycobacterium kansasii [6]): 16 µM (≈ 7.26 µg/mL)
MIC [7]: 1 µM (≈ 0.453 µg/mL)

COC(=O)c1ccc(NS(=O)(=O)c2ccc(N)cc2)cc1O
MIC (Mycobacterium avium [1]): > 1000 µM
MIC (Mycobacterium avium [2]): > 1000 µM
MIC [3]: 250 µM (≈ 80.6 µg/mL)
MIC (Mycobacterium kansasii [4]): 1000 µM (≈ 322 µg/mL)
MIC (Mycobacterium kansasii [5]): > 1000 µM
MIC (Mycobacterium kansasii [6]): > 1000 µM
MIC [7]: 250 µM (≈ 80.6 µg/mL)

O=C(/C=N/NC(=O)c1ccncc1)NNC(=O)c1ccncc1
MIC (Mycobacterium avium [1]): 1000 µM (≈ 312 µg/mL)
MIC (Mycobacterium avium [2]): > 1000 µM
MIC [3]: 2 µM (≈ 0.625 µg/mL)
MIC (Mycobacterium kansasii [4]): 8 µM (≈ 2.5 µg/mL)
MIC (Mycobacterium kansasii [5]): 16 µM (≈ 5 µg/mL)
MIC (Mycobacterium kansasii [6]): 16 µM (≈ 5 µg/mL)
MIC [7]: 1 µM (≈ 0.312 µg/mL)

NS(=O)(=O)c1ccc(NC(=O)/C=N/NC(=O)c2ccncc2)cc1
MIC (Mycobacterium avium [1]): 1000 µM (≈ 347 µg/mL)
MIC (Mycobacterium avium [2]): ≥ 1000 µM
MIC [3]: 2 µM (≈ 0.695 µg/mL)
MIC (Mycobacterium kansasii [4]): 16 µM (≈ 5.56 µg/mL)
MIC (Mycobacterium kansasii [5]): 32 µM (≈ 11.1 µg/mL)
MIC (Mycobacterium kansasii [6]): 32 µM (≈ 11.1 µg/mL)
MIC [7]: 1 µM (≈ 0.347 µg/mL)

Nc1ccc(S(=O)(=O)Nc2ccc(Oc3ccc(Cl)cc3)cc2)cc1
MIC (Mycobacterium avium [1]): 1000 µM (≈ 375 µg/mL)
MIC (Mycobacterium avium [2]): 1000 µM (≈ 375 µg/mL)
MIC [3]: 500 µM (≈ 187 µg/mL)
MIC (Mycobacterium kansasii [4]): 250 µM (≈ 93.7 µg/mL)
MIC (Mycobacterium kansasii [5]): 500 µM (≈ 187 µg/mL)
MIC (Mycobacterium kansasii [6]): 500 µM (≈ 187 µg/mL)
MIC [7]: 250 µM (≈ 93.7 µg/mL)

O=C(/C=N/NC(=O)c1ccncc1)Nc1ccc(S(=O)(=O)Nc2nccs2)cc1
MIC (Mycobacterium avium [1]): 250 µM (≈ 108 µg/mL)
MIC (Mycobacterium avium [2]): 500 µM (≈ 215 µg/mL)
MIC [3]: 4 µM (≈ 1.72 µg/mL)
MIC (Mycobacterium kansasii [4]): 8 µM (≈ 3.44 µg/mL)
MIC (Mycobacterium kansasii [5]): 8 µM (≈ 3.44 µg/mL)
MIC (Mycobacterium kansasii [6]): 8 µM (≈ 3.44 µg/mL)
MIC [7]: 2 µM (≈ 0.861 µg/mL)

Nc1ccc(S(=O)(=O)Nc2ccc(Oc3ccc(Cl)cc3)c(Cl)c2)cc1
MIC (Mycobacterium avium [1]): 125 µM (≈ 51.2 µg/mL)
MIC (Mycobacterium avium [2]): 125 µM (≈ 51.2 µg/mL)
MIC [3]: 125 µM (≈ 51.2 µg/mL)
MIC (Mycobacterium kansasii [4]): 125 µM (≈ 51.2 µg/mL)
MIC (Mycobacterium kansasii [5]): 125 µM (≈ 51.2 µg/mL)
MIC (Mycobacterium kansasii [6]): 125 µM (≈ 51.2 µg/mL)
MIC [7]: 125 µM (≈ 51.2 µg/mL)

C/C(=N\NC(=O)c1ccncc1)C(=O)Nc1ccc(NC(=O)/C(C)=N/NC(=O)c2ccncc2)cc1
MIC (Mycobacterium avium [1]): 250 µM (≈ 122 µg/mL)
MIC (Mycobacterium avium [2]): 250 µM (≈ 122 µg/mL)
MIC [3]: 64 µM (≈ 31.1 µg/mL)
MIC (Mycobacterium kansasii [4]): 250 µM (≈ 122 µg/mL)
MIC (Mycobacterium kansasii [5]): 250 µM (≈ 122 µg/mL)
MIC (Mycobacterium kansasii [6]): 250 µM (≈ 122 µg/mL)
MIC [7]: 64 µM (≈ 31.1 µg/mL)

Nc1ccc(S(=O)(=O)Nc2ccccc2Oc2ccccc2)cc1
MIC (Mycobacterium avium [1]): 500 µM (≈ 170 µg/mL)
MIC (Mycobacterium avium [2]): 1000 µM (≈ 340 µg/mL)
MIC [3]: 250 µM (≈ 85.1 µg/mL)
MIC (Mycobacterium kansasii [4]): 500 µM (≈ 170 µg/mL)
MIC (Mycobacterium kansasii [5]): 500 µM (≈ 170 µg/mL)
MIC (Mycobacterium kansasii [6]): 500 µM (≈ 170 µg/mL)
MIC [7]: 250 µM (≈ 85.1 µg/mL)

Nc1ccc(S(=O)(=O)Nc2ccc(Sc3ccc([N+](=O)[O-])cc3)cc2)cc1
MIC (Mycobacterium avium [1]): ≥ 1000 µM
MIC (Mycobacterium avium [2]): ≥ 1000 µM
MIC [3]: ≥ 1000 µM
MIC (Mycobacterium kansasii [4]): 8 µM (≈ 3.21 µg/mL)
MIC (Mycobacterium kansasii [5]): ≥ 1000 µM
MIC (Mycobacterium kansasii [6]): ≥ 1000 µM
MIC [7]: 125 µM (≈ 50.2 µg/mL)

O=C(O)/C=N/NC(=O)c1ccncc1
MIC (Mycobacterium avium [1]): 250 µM (≈ 48.3 µg/mL)
MIC (Mycobacterium avium [2]): > 250 µM
MIC [3]: 0.5 µM (≈ 0.0966 µg/mL)
MIC (Mycobacterium kansasii [4]): 4 µM (≈ 0.773 µg/mL)
MIC (Mycobacterium kansasii [5]): 4 µM (≈ 0.773 µg/mL)
MIC (Mycobacterium kansasii [6]): 8 µM (≈ 1.55 µg/mL)
MIC [7]: 0.25 µM (≈ 0.0483 µg/mL)

C/C(=N\NC(=O)c1ccncc1)C(=O)O [PYRUVIC ACID ISONIAZID]
MIC (Mycobacterium avium [1]): 500 µM (≈ 104 µg/mL)
MIC (Mycobacterium avium [2]): > 1000 µM
MIC [3]: 1 µM (≈ 0.207 µg/mL)
MIC (Mycobacterium kansasii [4]): 8 µM (≈ 1.66 µg/mL)
MIC (Mycobacterium kansasii [5]): 16 µM (≈ 3.32 µg/mL)
MIC (Mycobacterium kansasii [6]): 16 µM (≈ 3.32 µg/mL)
MIC [7]: 1 µM (≈ 0.207 µg/mL)
